The subject of experiment [1] is Trypanosoma cruzi. Briefly: Trypanocidal activity against intracellular amastigote form of Trypanosoma cruzi Tulahuen expressing beta-galactosidase infected in mouse L929 cells after 7 days by microplate reader analysis. It counts as functional, organism-based. The settings on record: L929, 168 h.
Experiment [2] deals with Trypanosoma cruzi. As to the kind of experiment: Trypanocidal activity against intracellular trypomastigote form of Trypanosoma cruzi Tulahuen expressing beta-galactosidase infected in mouse L929 cells after 7 days by microplate reader analysis. The following applies: L929, 168 h. It counts as functional, organism-based.
The nature of experiment [3]: Selectivity index, ratio of IC50 for human PBMC to IC50 for Leishmania amazonensis IFLA/BR/67/PH8. In outline: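 Ratio of PBMC proliferation IC50 (PHA-stimulated, MTT, 48 h) to promastigote IC50 (MTT, 48 h).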
A further experiment has as its system PBMC. As to the kind of experiment: Inhibition of cell proliferation of phytohemagglutinin-induced human PBMC. The experiment is classed as cell-based.
The test system of a further experiment is Leishmania amazonensis. Briefly: Antiparasitic activity against promastigote form of Leishmania amazonensis IFLA/BR/67/PH8 after 48 hrs by MTT assay. It counts as functional, organism-based. The settings on record: IFLA/BR/67/PH8, 48 h. In outline:
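Promastigotes kept at 23 °C in Schneider's medium with 20% heat-inactivated FCS, pH 7.2; plated at 1 × 10⁷/well. Screening at 100 µM in triplicate, then six-point dilutions in duplicate for compounds exceeding 50% inhibition. After 48 h, MTT added for 4 h, stopped with isopropanol/SDS, OD 570 nm read; IC50 from curve; three independent experiments.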
A general note: Formazan colour is commonly taken as a measure of viable cells.

One may read the IC50 as the concentration needed to halve the response being measured. Read a low IC50 as inhibition by little substance.

Regarding `O=C(O)c1ccc(CBr)cc1`, the IC50 with Trypanosoma cruzi [1] was over 1000 µM; with Trypanosoma cruzi [2] it was over 500 µM; with PBMC, 88.8 µM; in the experiment with Leishmania amazonensis, over 100 µM. Further, the “Ratio IC50” value in experiment [3] is listed as under 0.9.
The corresponding values for `O=C(O)c1ccc(CBr)c([N+](=O)[O-])c1` are over 1000 µM, over 500 µM, 344 µM, over 100 µM and under 3.4.
The corresponding values for `COC(=O)c1ccc(CBr)c([N+](=O)[O-])c1` are over 1000 µM, over 500 µM, 44.1 µM, 39.3 µM and 1.1.
`O=C(O)c1ccc(CO)c([N+](=O)[O-])c1`: the half-maximal inhibitory concentration (IC50) with Trypanosoma cruzi [1] is over 1000 µM; in the experiment on Leishmania amazonensis, over 100 µM.
For the compound `O=C(NCCO)c1ccc(CBr)c([N+](=O)[O-])c1`, the IC50 was over 1000 µM in the experiment with Trypanosoma cruzi [1], 53.9 µM with PBMC and 23.1 µM in the experiment on Leishmania amazonensis. For the same compound, in experiment [3], the “Ratio IC50” value is 2.3.
Taken in the same sequence, the figures for `O=C(NCCO)c1ccc(CCl)c([N+](=O)[O-])c1` were over 1000 µM, 960 µM, 59.5 µM and 16.1.
Taken in the same sequence, the figures for `O=C(NCCCl)c1ccc(CCl)c([N+](=O)[O-])c1` were over 1000 µM, 1100 µM, 50.6 µM and 21.7.
Taken in the same sequence, the figures for `O=C(NCCO)c1ccc(CCl)cc1` were over 1000 µM, 330 µM, over 100 µM and under 3.3.
In the experiment with Trypanosoma cruzi [1], `O=C(Cn1ccnc1[N+](=O)[O-])NCc1ccccc1` [BENZNIDAZOLE] had an IC50 of 3.8 µM.

The values are drawn from ChEMBL document CHEMBL1833835, “Synthesis and evaluation of the anti parasitic activity of aromatic nitro compounds” (Eur J Med Chem, 2011).
